Rpn11 inh: Rpn11 (human) deubiquitinase inhibition; human 26S proteasome, Ub4-pepOG fluorescence polarization; 20S core pre-blocked with epoxomicin; inhibition, % at 20 µM; O00487; AID 588493; hit rate 0.59% among 360,000;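 active means inhibition at 20 µM, scaled to each plate's controls, above about 33%, limit read from the data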
LMPTP block: LMPTP (human) inhibition. recombinant LMPTP-A, OMFP fluorogenic substrate, fluorescence intensity. inhibition, % at 20 µM. hit rate 0.22% among 360,000. AID 651560;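 active means compounds that cut the enzyme signal by at least half of the control window in the single-dose screen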;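 further: plate controls were DMSO wells with enzyme plus substrate for no effect and substrate without enzyme for full effect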
Target sequence (P24666 whole entry, looked up): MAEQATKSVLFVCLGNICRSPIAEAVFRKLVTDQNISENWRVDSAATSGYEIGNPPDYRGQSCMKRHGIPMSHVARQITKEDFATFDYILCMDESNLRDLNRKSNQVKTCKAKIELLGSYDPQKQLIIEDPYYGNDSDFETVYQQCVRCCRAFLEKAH
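Assay system: LMPTP-A, protein tyrosine phosphatase of low molecular weight / Medium: pH 6.0 Bis-Tris buffer with DTT and Triton X-100 / Schedule: 50 min enzyme reaction at room temperature, protected from light / Measured by: endpoint fluorescence intensity from OMFP dephosphorylation / Read-out basis: % inhibition relative to no-enzyme and uninhibited control wells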
DNMT1 inh: inhibitors of human DNMT1. P26358. DNMT1 molecular beacon, Hinp1I cleavage, fluorescence. inhibition (reported as % activation of signal), % at 10 µM. hit rate 0.83% among 360,000; in the data active means inhibition above about 50%
STEP inh: inhibitors of human striatal-enriched phosphatase STEP; inhibition, % at 20 µM; hit rate 0.25% among 360,000; recombinant STEP, OMFP fluorogenic substrate, fluorescence; P54829;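 active means inhibition at 20 µM, scaled per plate between control wells, above about 37%, limit read from the data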;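 further: 0% = DMSO with enzyme and substrate and 100% = substrate only without enzyme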
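Also added – OMFP at 25 µM · Test system – STEP tyrosine phosphatase · Technique – FITC-channel fluorescence of OMFP product · Schedule – 20 min at room temperature, dark · Evaluation – control-normalized % inhibition with plate pattern correction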
Scp1 inh: blocks human Scp-1 phosphatase activity. inhibition, % at 20 µM. Recombinant Scp1, phosphopeptide, malachite green phosphate absorbance. hit rate 0.88% among 340,000;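 active means inhibition above about 50% at 20 µM, limit read from the data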;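 further: plate controls were DMSO wells with enzyme for no effect and wells lacking enzyme for full effect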
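assay system = SCP-1 phosphatase catalytic domain, residues 76-261 | buffer or medium = 50 mM Tris acetate pH 5.5, 0.005% Tween-20, 10 mM MgCl2 | incubation = enzyme reaction 45 min at room temperature, colour 5 min, stabilisation 30 min | signal = Phosphate-binding colour reagent, absorbance read at 630 nm | measure = % inhibition at 20 µM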
SUMO1 PPI mod: SUMO1-SIM interaction modulation; P63165; SUMO1 binding to a labelled peptide, TR-FRET, 1 h; inhibition, % at 20 µM; hit rate 0.33% among 360,000; AID 602429; in the data active means inhibition above about 37%
Target sequence (P63165 whole entry, looked up): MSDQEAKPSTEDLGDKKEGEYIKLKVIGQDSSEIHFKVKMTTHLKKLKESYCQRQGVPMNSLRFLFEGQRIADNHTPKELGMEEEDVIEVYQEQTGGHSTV
Rpn11 confirm: Rpn11 inhibition confirmation, single concentration; purified human 26S proteasome, Ub4-pepOG fluorescence polarization; proteasome pretreated with epoxomicin; AID 602318; shares compounds with Rpn11 inh; inhibition, % at 20 µM; hit rate 29% among 1,900
MMP-2 counter: blocks human MMP-2, flagging nonselective RPN11 hits; shares compounds with Rpn11 inh; recombinant MMP-2, FRET peptide cleavage fluorescence; inhibition, % at 20 µM; hit rate 4% among 1,900; AID 602330;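 further: human MMP-2 activated beforehand with APMA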
Thrombin FP: thrombin (bovine) inhibition counter-screen | shares compounds with Rpn11 inh | bovine thrombin cleavage of Ub4-pepOG, fluorescence polarization | inhibition, % at 20 µM | hit rate 13% among 1,900 | AID 602333;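 active means mean inhibition at least 40% at 20 µM, or signal 3 deviations below plate average, so some actives read negative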;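 further: plate controls were thrombin with DMSO for no effect and buffer wells lacking thrombin for full effect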
STEP conf: STEP (human) phosphatase inhibition, single concentration confirmation; shares compounds with STEP inh; hit rate 32% among 520; recombinant STEP, OMFP fluorogenic substrate, fluorescence; inhibition, % at 20 µM; call rule not given here;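 further: 0% = enzyme with substrate plus DMSO and 100% = substrate without enzyme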
Active calls of the source: *; . = no result given. Most compounds without a hit are left out; they make up all but 2.3% or so of the library. Unless noted, no stated cut-off is given here; in the data, active means inhibition above about 40%; inactive means the rest.

SMILES | Rpn11 inh | LMPTP block | DNMT1 inh | STEP inh | Scp1 inh | SUMO1 PPI mod | STEP conf | others
COc1cc2c(cc1OC)C(C1c3cc4c(cc3CCN1C)OCO4)OC2=O (stereo not given) | 5 | 2 | 0 | 2 | -5 | 5 | .
CC1(C)C(C(=O)N2CCN(c3ccc(Cl)cc3)CC2)C1(C)C | 49* | 1 | 1 | -3 | -16 | -2 | . | Rpn11 confirm=5;MMP-2 counter=-16;Thrombin FP=-6
CN(C)c1ccc2c(c1)N=C(c1ccco1)OP2(=S)N1CCOCC1 (stereo not given) | 2 | 5 | -7 | 36* | 8 | 1 | 12
C=CCn1c(O)c(/C=N/N2CCCCC2c2cccnc2)c(=O)[nH]c1=S (stereo not given) | 26 | -2 | -3 | 42* | -6 | -2 | -1
O=C(/C=C/c1c[nH]c2ccccc12)c1c(O)n(CCc2ccccc2)c(=O)[nH]c1=O | . | 6 | -12 | -42 | -4 | -92 | .
CCC(=Nc1ccc2c(c1)CCC2)c1c(O)n(-c2ccc(OC)cc2)c(=O)[nH]c1=O | 12 | -1 | 0 | 0 | -9 | 2 | .

Screens: PubChem BioAssay, Sanford-Burnham Center for Chemical Genomics
